Reference: the EternaBench riboswitch data

Test system: MS2 coat protein
Assay: apparent Kd, MS2 coat protein; higher = weaker binding; RNA-MaP array; FMN 200 µM where present
Summary of the method: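 Apparent Kd: the median of filtered binding-curve fits from single clusters. Designs were transcribed on Illumina sequencing-chip clusters by stalled E. coli RNA polymerase and titrated with SNAP-549-labelled MS2 coat protein from 0.7 or 1.5 nM, doubling to 3 µM, in 100 mM Tris-HCl pH 7.5, 80 mM KCl, 4 mM MgCl2, BSA, DTT, yeast tRNA and Tween-20. Each series ran without and then with constant ligand, and green signal was normalised to red-channel RNA signal and control-cluster median Fmax.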

[1] = designed as: OFF switch for flavin mononucleotide, no ligand
[2] = ligand present: flavin mononucleotide, designed as: OFF switch for flavin mononucleotide
[3] = designed as: ON switch for flavin mononucleotide, no ligand
[4] = ligand present: flavin mononucleotide, designed as: ON switch for flavin mononucleotide

Sequence | apparent Kd [1] [nM] | apparent Kd [2] [nM] | apparent Kd [3] [nM] | apparent Kd [4] [nM]
ACACAGGGAGGAUAUACAUGAGGAUCACCCAUGUAGAGUGGAUUGGGAUUGCUAUCAAGUAGAAGGCUUUAGUG | 56.1 | 122 | – | –
ACACAUGAGGAUCACCCAUGUAGCUGGCGUCUGCGCCAGCCACAGGAUAUACGGCAAAACAAACCGUAGAAGGGUGAUAAACAC | – | – | 80.1 | 31.8
ACAGCGAUGGUUAGGAUAUCCACGAGUACUUCGUCGGAGAAGGAACAUGAGGAUCACCCAUGUAGAUCCCAGGG | 146 | 319 | – | –
ACAGCGGCAGGAUAUGCAUGCUCCGACUUAUGCCGACAAAGACAUGAGGAUCACCCAUGUAGAAGGGCCAGCGG | 23.1 | 22.8 | – | –
ACAGCGUGAGGAUAUACAUGAGGAUCACCCAUGUGUGGCAGGUUAUCCUGUCAUAAGUGUAGAAGGCACGCUGU | 44.4 | 93.9 | – | –
ACAGUAAACGAAGGAUAUGGUUACAUGAGGAUCACCCAUGUAAUGGUUGUGAUAUUGAUUAAGUUCCAGAAGGUCGUAUACUUA | 190 | 272 | – | –
ACAGUGCGAGGAUAUACAUGAGGAUCACCCAUGUGAGAGAAAUAAGUGAGGAAGAAAAGUAGAAGGCGCGUUGA | 75.5 | 91.7 | – | –
ACAUGAGGAUCACCCAUGUAGAAUGGAGAAGGUAGAUACUUGUGACUCUCCCAUGUACAUAGGACUGAGGAUAUUCUAAUAAUU | – | – | 49.6 | 40.2
ACAUGAGGAUCACCCAUGUAUACAUAGGAUAUUGGUGAUCAGGCAUGUUUUACAGGAUAUGUCUGCGAGAAGGAUGCAAGUUGU | – | – | 633 | 346
ACAUGAGGAUCACCCAUGUGACCACAAUGGCUGAUGUAACAACAGGAUAUUCGUGAAUAUCUAACGAAGAAGGGUUAUGACUGG | 71.4 | 65.2 | – | –
ACAUGAGGAUCACCCAUGUUAUGUUGGGUACUAAAUUAUUCGUAGGAUAUCGUAGCUAGUUUGUGCGAGAAGGACGCAGUUUUU | 257 | 277 | – | –
ACAUGAGGAUCACCCAUGUUCACAUAGGAUAUUGAUUAUAUUGGUUUAAGAAUAGUAAUUGACCUCAAGAAGGAUGCCUGAUCU | – | – | 15.3 | 12.2
ACAUGAGGAUCACCCAUGUUCACAUAGGAUAUUGAUUAUAUUGGUUUUUGAAUAGUAAUUAACCUCAAGAAGGAUGCCUGAUCU | – | – | 11.6 | 9.34
ACAUGAGGAUCACCCAUGUUGACAUAGGAUAUACAACAUUAGUUUCAUUCAUGUAAACUUUGAUAGUAGAAGGAUGGUACAUGA | 13.2 | 13 | – | –
ACAUGAGGAUCACCCAUGUUUUUUGGGUACUUUUGUUUCUGCAAGGAUAUGCAUUAUUUAUAUACGCAGAAGGUGCAUUACUUC | 573 | 708 | – | –
ACAUGAUAUGUAGGAUAUCACAACAUGAGUUUUAAUAUUGUUAUUUAGGAUUGAGAAGGACAUUUACAUGAGGAUCACCCAUGU | 17.5 | 14.6 | – | –
ACAUGAUAUGUAGGAUAUCACAUUAAUUGAUUAAUAUAUGAAUAUAGAAUUUGAGAAGGACAUUUACAUGAGGAUCACCCAUGU | 15.7 | 10.8 | – | –
ACAUGAUCAGGAUAUACAUGAGGAUCACCCAUGUAUUUCAAAAAGGGACUUUCUUUAUGUAGAAGGGAUCUUGU | 15.8 | 43.1 | – | –
ACAUGUAAUACAGGAUAUGUUAUACAUUAAUCAAUCAGUUAUUAUGAUUAUACAGAAGGGUAUACAUGAGGAUCACCCAUGUUA | 19.7 | 26.2 | – | –
ACAUUUAAUACAGGAUAUGUUAGUAUACAGUUGAUUGGUUAUUACAUUAUAACAGAAGGGUAGAACAUGAGGAUCACCCAUGUA | – | – | 153 | 73.2
ACAUUUAAUACAGGAUAUGUUGGUAUACAAUAGAUUGGUUAUAACACAUCAACAGAAGGGUAGAACAUGAGGAUCACCCAUGUA | – | – | 53.6 | 23.3
ACCAAGCGAGGAUAUACUUAGAUUUUUUCGUUUAGUCUCGAACAUGAGGAUCACCCAUGUAGAAGGUGCUUCAC | 47.8 | 46.5 | – | –
ACCAAUGGAGGAUAUACAUGAGGAUCACCCAUGUAUAACCUACAUAGGUGAAAAUUAUGUAGAAGGCCAUUGGA | 14.6 | 13.4 | – | –
ACCAUUUACUAGUUUUCUAUACAUGAGGAUCACCCAUGUUUUUAGGAUAUCAGCGUGAAACACGCUGAGAAGGAAGAACAAUCG | 19.1 | 24.6 | – | –
ACCUCGUACACAGGAUAUGAUUACUUGCAGCCUGCGUUGACAUGAGGAUCACCCAUGUGGACUGAUCAGAAGGGUGAACGGAAG | – | – | – | 112
ACGACGAAAAUCGAACGAUGUAGCAGAAGGACAUGAGGAUCACCCAUGUAAAAUGUAACAGCCAUGUAGGAUAUGCUACAUCGA | 40.9 | 272 | – | –
ACGACGAAAGUCGAACGAUGUAGCAGAAGGACAUGAGGAUCACCCAUGUAAAAUGUAACAGCCAUGUAGGAUAUGCUACAUCGA | 31.3 | 238 | – | –
ACGCCCUGAGGAUAUCUUAUCCCGUACAUGAGGAUCACCCAUGUUUUCCUCCGGGCUCCGAGAGAAGGCAGGCCCA | 42.2 | 75.9 | – | –
